Results on 14 compounds are retold here after ChEMBL document CHEMBL1136806, “Synthesis and in vitro and in vivo antimalarial activity of N1-(7-chloro-4-quinolyl)-1,4-bis(3-aminopropyl)piperazine derivatives” (J Med Chem, 2003).

Data set [1] deals with MRC5. Kind of data set: Cytotoxicity of compound was tested on human diploid embryonic lung cell line (MRC-5). The data set is classed as functional.
Data set [2] can be described thus: Vacuolar accumulation ratio was determined. The data set is classed as functional. In outline:
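Calculated, not measured: Henderson–Hasselbalch-derived equation using predicted pKa values, assuming vacuolar pH 5.0 and external pH 7.4.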

Data set [3] has as its system Plasmodium falciparum. Nature of the data set: In vitro antimalarial activity against Plasmodium falciparum FcB1. The format is functional, organism-based. A digest of the protocol: (§1)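 Asynchronous P. falciparum FcB1 cultures in human erythrocytes (0.5% parasitemia, 1% hematocrit) were exposed to serial dilutions for 24 h at 37 °C. [3H]-hypoxanthine was then added. Incorporation was compared with drug-free controls, DMSO ≤0.1%. IC50 came from the concentration–response curve, reported as mean ± SD of three experiments.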

The test system of data set [4] is MRC5. Nature of the data set: Cytotoxicity was tested on human diploid embryonic lung cell line (MRC-5) (in vitro). The data set is classed as functional.
Data set [5] can be described thus: Partition coefficient was determined by dividing the concentration of compound in 1-octanol by concentration in aqueous phase at pH 5.0. The settings on record: 1-octanol/aqueous phase, read-out: Log D5.0. The data set is classed as physicochemical.
Data set [6] can be described thus: Partition coefficient was determined by dividing the concentration of compound in 1-octanol by concentration in aqueous phase at pH 7.4. The data set is classed as physicochemical. The settings on record: 1-octanol/aqueous phase, read-out: Log D7.4.
For data set [7], the system named is Plasmodium falciparum. Kind of data set: Antimalarial activity against Plasmodium falciparum FcB1. The format is functional, organism-based. A digest of the protocol:
as §1

Structures are written as SMILES. Where only a bound is given, the exact number is not on record here.

The term CC50 denotes the concentration giving 50% cytotoxicity. High values mean better tolerance by the cells, low ones harm at low concentration. `CCN(CC)CCCC(C)Nc1ccnc2cc(Cl)ccc12` (stereo not drawn) [CHLOROQUINE] displayed a CC50 in data set [1] of 50000 nM. Besides, in data set [2], the VAR is 53600.
For orientation: IC50 means the concentration needed to halve the response being measured. The compound `COc1ccc(C(=O)NCCCN2CCN(CCCNc3ccnc4cc(Cl)ccc34)CC2)cc1` had an IC50 in data set [3] of 20.2 nM. In data set [4], this compound registered a cytotoxic concentration (CC50) of 4000 nM.
The compound `O=C(Cc1ccccc1)NCCCN1CCN(CCCNc2ccnc3cc(Cl)ccc23)CC1` had an IC50 in data set [3] of 67.4 nM. In data set [4], the CC50 is 4000 nM.
The matching figures for `Clc1ccc2c(NCCCN3CCN(CCCNCCc4ccccc4)CC3)ccnc2c1`: 18.5 nM and 5000 nM.
The matching figures for `Clc1ccc2c(NCCCN3CCN(CCCN(CCc4ccccc4)CCc4ccccc4)CC3)ccnc2c1`: 26.2 nM and 1000 nM.
For `CCCCN(CCCC)CCCN1CCN(CCCNc2ccnc3cc(Cl)ccc23)CC1`, the logD was -1.75 in data set [5] and 1.92 in data set [6].
For `Clc1ccc2c(NCCCN3CCN(CCCNCc4ccnc5ccccc45)CC3)ccnc2c1`, the half-inhibitory concentration (IC50) in data set [3] is 74.1 nM. The CC50 in data set [4] stood at 1200 nM.
With `O=C(NCCCN1CCN(CCCNc2ccnc3cc(Cl)ccc23)CC1)C1CC1`, the values for the logD in data set [5] and in data set [6] were -0.23 and above 2.78, respectively.
`Clc1ccc2c(NCCCN3CCN(CCCNc4ccnc5cc(Cl)ccc45)CC3)ccnc2c1` had a CC50 in data set [1] below 1000 nM. The compound further registered a concentration for half-maximal inhibition (IC50) in data set [7] of 23 nM.
The compound `COc1ccc(CN(CCCN2CCN(CCCNc3ccnc4cc(Cl)ccc34)CC2)Cc2ccc(OC)cc2)cc1` showed an IC50 in data set [3] of 9.6 nM. In addition, the CC50 in data set [4] came to 1000 nM.
In the case of `O=C(NCCCN1CCN(CCCNc2ccnc3cc(Cl)ccc23)CC1)c1ccc([N+](=O)[O-])cc1`, the logD in data set [5] was 0.31; in data set [6], above 2.78.
As for `O=C(NCCCN1CCN(CCCNc2ccnc3cc(Cl)ccc23)CC1)c1cccc(Oc2ccccc2)c1`, the IC50 in data set [3] came out at 20.8 nM. In data set [4], this compound registered a CC50 of 5000 nM. Further, in data set [2], the VAR amounted to 29500.
Take `CCCC(=O)NCCCN1CCN(CCCNc2ccnc3cc(Cl)ccc23)CC1`: the logD in data set [6] was 1.06.
As to `Clc1ccc2c(NCCCN3CCN(CCCN(CC4CC4)CC4CC4)CC3)ccnc2c1`, the logD in data set [5] is below -2.78; in data set [6], 1.16.
